Screening results as filed in PubChem.
Rpn11 block: blocks the human proteasome subunit Rpn11; O00487; human 26S proteasome, Ub4-pepOG fluorescence polarization; 20S core pre-blocked with epoxomicin; inhibition, % at 20 µM; 360,000 tested, 0.59% active; AID 588493;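 active = inhibition at 20 µM, scaled to each plate's controls, above about 33%, limit read from the data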
CSN inh: inhibitors of human CSN-mediated cullin deneddylation; Purified CSN, SCF-Nedd8-OG deneddylation, fluorescence polarization; 360,000 tested, 0.38% active; inhibition, % at 12.5 µM;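 active = pattern-corrected inhibition above about 35%, with an unprinted fluorescence ratio check between 0.5 and 1.5, limit read from the data, passing the limit was not always enough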;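 note: 0% = enzyme with substrate and 100% = substrate without enzyme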
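Test system: purified human Csn5 enzyme expressed in HEK293T cells. Amount: 0.24 nM enzyme. Reagent: SCFSkp2-Nedd8OG substrate at 10 nM final. Schedule: 90 min incubation of compound, enzyme and substrate at room temperature. Detection: fluorescence polarization. Read-out: % inhibition of substrate cleavage by Csn5.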
HNF4A DNA FP: change in binding of human HNF4 alpha to DNA. 360,000 tested, 0.3% active. activity change, % at 10 µM. P41235. HNF4a-FITC DNA binding, fluorescence polarization, 1 h; in the data active = activity change above about 30%, passing the limit was not always enough
TPT1 inhibitor: inhibitors of Candida albicans tRNA 2'-phosphotransferase TPT1; recombinant caTPT1, FP RNA substrate dephosphorylation; inhibition, % at 5 µM; AID 1962; 300,000 tested, 0.81% active;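 active = inhibition above the mean of all tested compounds plus 3 SD, set per screening campaign, cut at about 24% in these data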;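 note: plate controls were DMSO alone for no effect and ferristatin control at 100 nM for full effect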
IDE cell inh: inhibits human insulin-degrading enzyme in HEK cells. FAbetaB cleavage, fluorescence polarization. inhibition, % at 5.59 µM. 320,000 tested, 0.41% active. P14735;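 active = percent inhibition above the average of all tested compounds plus 3 SD, set per screening campaign, cut at about 16% in these data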;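 note: IDE supplied by intact live HEK cells; FP after avidin binding of uncleaved biotin substrate so inhibition keeps polarization high; 0% = DMSO wells and 100% = 60 µM reference IDE inhibitor Ii1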
Target sequence (P14735 whole entry, looked up): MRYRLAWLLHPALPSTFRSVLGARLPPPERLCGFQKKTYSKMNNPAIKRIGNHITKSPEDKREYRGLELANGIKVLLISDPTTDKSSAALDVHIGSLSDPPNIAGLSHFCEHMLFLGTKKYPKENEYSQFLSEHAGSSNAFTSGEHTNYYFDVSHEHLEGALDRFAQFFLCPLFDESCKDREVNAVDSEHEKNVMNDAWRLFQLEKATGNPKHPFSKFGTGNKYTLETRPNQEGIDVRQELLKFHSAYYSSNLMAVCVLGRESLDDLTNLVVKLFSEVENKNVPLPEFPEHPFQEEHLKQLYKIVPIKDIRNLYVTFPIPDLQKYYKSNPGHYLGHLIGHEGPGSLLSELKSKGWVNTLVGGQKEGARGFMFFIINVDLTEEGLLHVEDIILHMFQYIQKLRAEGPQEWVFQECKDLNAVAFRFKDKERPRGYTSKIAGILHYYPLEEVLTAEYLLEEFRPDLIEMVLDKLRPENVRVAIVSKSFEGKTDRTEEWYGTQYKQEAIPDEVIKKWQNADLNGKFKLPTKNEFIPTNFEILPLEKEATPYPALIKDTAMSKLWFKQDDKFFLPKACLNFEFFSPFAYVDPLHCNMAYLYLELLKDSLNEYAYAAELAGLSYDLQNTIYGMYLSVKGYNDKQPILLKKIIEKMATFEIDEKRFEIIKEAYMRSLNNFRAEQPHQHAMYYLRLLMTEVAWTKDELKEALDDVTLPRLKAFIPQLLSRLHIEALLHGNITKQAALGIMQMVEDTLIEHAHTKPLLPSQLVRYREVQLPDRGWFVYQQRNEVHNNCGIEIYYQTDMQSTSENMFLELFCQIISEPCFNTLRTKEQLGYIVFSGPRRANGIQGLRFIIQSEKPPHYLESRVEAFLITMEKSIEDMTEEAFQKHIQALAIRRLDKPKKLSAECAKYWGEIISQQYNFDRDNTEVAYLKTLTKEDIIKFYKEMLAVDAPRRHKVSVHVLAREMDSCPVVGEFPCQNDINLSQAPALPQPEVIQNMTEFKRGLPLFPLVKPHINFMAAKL
IDE act: activators of human insulin-degrading enzyme in cells | AID 493087 | P14735 | activation, % at 5.96 µM | 340,000 tested, 0.073% active | HEK cells, FAbeta-B cleavage, fluorescence polarization; 0% vehicle, 100% cell-free pure enzyme wells;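 active = activation above the mean of all tested compounds plus 3 SD, set per screening campaign, cut at about 17% in these data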
TPT1 inh confirm: confirmation of Candida albicans TPT1 inhibitors. recombinant caTPT1, fluorescence polarization, RNase T1 coupled. AID 2149. shares compounds with TPT1 inhibitor. inhibition, % at 5 µM. 2,400 tested, 74% active;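 active = inhibition above the primary screen limit, the mean inhibition of all tested compounds plus 3 SD, cut at about 25% in these data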
RNase T1 counter: counter-screen for TPT1 inhibitors: inhibitors of Aspergillus oryzae RNase T1; RNase T1 cleavage, fluorescence polarization, 1536-well; 2,400 tested, 83% active; inhibition, % at 5 µM; shares compounds with TPT1 inhibitor;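 active = inhibition above the solvent-only control well mean plus 3 SD, limit set per screening run, cut at about 23% in these data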;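 note: plate controls were DMSO wells with enzyme for no effect and wells without RNase T1 for full effect; inhibitors block cleavage so intact labeled substrate keeps polarization high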
IDE inh confirm: confirmation of human insulin-degrading enzyme inhibitors in cells; shares compounds with IDE cell inh; HEK cells, FAbetaB cleavage, fluorescence polarization; inhibition, % at 5.59 µM; 1,200 tested, 51% active;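 active = mean inhibition across triplicate wells above the cutoff set by the earlier primary insulin-degrading enzyme screen, cut at about 16% in these data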;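 note: 0% = DMSO wells and 100% = 60 µM reference IDE inhibitor Ii1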
HEK293 tox: HEK cell cytotoxicity, counter-screen for IDE inhibitors; shares compounds with IDE cell inh; HEK293 cytotoxicity, ATP luminescence; inhibition, % at 5.59 µM; 1,200 tested, 28% active; AID 449730; in the data active = inhibition above about 22%;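 note: 0% = vehicle wells and 100% = reference cytotoxic drug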
Rpn11 confirm: Rpn11 inhibition confirmation, single concentration | shares compounds with Rpn11 block | purified human 26S proteasome, Ub4-pepOG fluorescence polarization; proteasome pretreated with epoxomicin | inhibition, % at 20 µM | 1,900 tested, 29% active | AID 602318
MMP-2 counter: counter-screen for RPN11 inhibitors: inhibition of human MMP-2; shares compounds with Rpn11 block; recombinant MMP-2, FRET peptide cleavage fluorescence; inhibition, % at 20 µM; 1,900 tested, 4% active;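 note: human MMP-2 activated beforehand with APMA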
Thrombin FP: blocks bovine thrombin, flagging nonselective RPN11 hits; shares compounds with Rpn11 block; 1,900 tested, 13% active; bovine thrombin cleavage of Ub4-pepOG, fluorescence polarization; inhibition, % at 20 µM;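 active = mean inhibition at least 40% at 20 µM, or signal 3 deviations below plate average, so some actives read negative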;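 note: plate controls were thrombin with DMSO for no effect and buffer wells lacking thrombin for full effect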
An asterisk follows results filed as active; i = inactive; nt = no result given; + = active, no number. Hits are enriched below; roughly 1.7% of the tested compounds scored in any of these assays. Cut-off read from the data, not from the text of the source, unless noted: active = inhibition above about 40%; inactive = the rest.

SMILES	Rpn11 block	CSN inh	HNF4A DNA FP	TPT1 inhibitor	IDE cell inh	IDE act	TPT1 inh confirm	RNase T1 counter	Rpn11 confirm	MMP-2 counter	Thrombin FP	others
CN1CCc2nc(NC(=O)c3cccc(OC(F)F)c3)sc2C1	51*	13	49*	60*	8	0	26*	33*	-9	-6	-2
COc1ccc(Cc2c(-c3ccc(F)cc3)nc3c(C)cc(Br)cn23)c(C)c1	34	9	19	nt	nt	nt	nt	nt	nt	nt	nt
CC[n+]1c(/C=C/Nc2ccccc2)oc2ccc(OC)cc21	57*	12	30	86*	7	-5	95*	101*	45*	-26	32
CCCNC(=O)C1(C)CCCN(Cc2ccc(Cl)cc2)C1 (stereo not given)	6	-1	0	nt	nt	nt	nt	nt	nt	nt	nt
CC(=Nc1ccccc1O)c1sc2ccccc2c1O	nt	8	38*	104*	84*	-89	125*	126*	nt	nt	nt	IDE inh confirm=96*;HEK293 tox=10
CC(=O)C1=CCC(c2ccccc2)N(S(=O)(=O)c2ccccc2C)C1 (stereo not given)	-4	4	5	nt	nt	nt	nt	nt	nt	nt	nt
NC(=O)c1ccc(NC(=O)COC(=O)/C=C/c2cn(-c3ccccc3)nc2-c2cccnc2)cc1	50*	15	36	47*	-1	3	52*	66*	38	-12	18
O=C1CC(=O)N(Cc2ccco2)C(=S)N1	191*	61*	-20	111*	7	-8	21	31*	102*	82*	+
CC(C)[C@@H](NC(=O)OC(C)(C)C)c1cc(C(=O)c2c(-c3ccccc3)[nH]c3ccccc23)c(N)s1	nt	2	4	nt	nt	nt	nt	nt	nt	nt	nt
Cc1cc(N=Nc2ccccc2C(=O)O)c(C)c(C)c1O	92*	19	32*	41*	-12	15	42*	60*	69*	-1	48*
Nc1c(C(=O)Nc2ccccc2F)sc2nc(-c3ccco3)ccc12	44*	19	20	31*	12	-14	27*	38*	12	-29	11
COC(=O)c1sc2nc(CSc3ccc(Br)cc3)[nH]c(=O)c2c1C	76*	5	12	35*	8	-1	26*	36*	50*	-20	-2
Cc1cc(C(=O)O)ccc1-n1c(C)cc(C=C2C(=O)c3ccccc3C2=O)c1C	44*	-2	7	59*	4	0	51*	63*	15	-4	-2
CC(C)NC(=O)C1C(c2ccc(C(F)(F)F)cc2)=Nc2ccccc2N1C(=O)c1cccc2ccccc12 (stereo not given)	nt	-3	1	nt	nt	nt	nt	nt	nt	nt	nt
CCNC(=O)C1(C)CCCN(C(=O)c2ccc(F)c(C)c2)C1 (stereo not given)	-3	-4	-2	nt	nt	nt	nt	nt	nt	nt	nt
